Published values from different studies.
Protocols differ between the studies behind these lines.
Target: Mitogen-activated protein kinase 7 (MAPK7, Homo sapiens, UniProt Q13164)

Compound | observed | action | technique | concentration | endpoint | value
CS(=O)(=O)N1CCCC(NC(=O)[C@H](CCC2CCCCC2)NC(=O)c2ccc(CNc3ncnc4c3nnn4-c3ccccc3)cc2)C1 (stereo partly drawn) | cell-free assay |  | competition with immobilised ligand | 0.1 µM | remaining binding | 94%
CCCCNc1ncc2c(-c3ccc(F)cc3)nn(C[C@H]3CC[C@H](N)CC3)c2n1 | target engagement in cells | inhibitor | chemoproteomics | 20 mM | inhibition | 11%
CC/C(=N\NC(=O)NCc1cccc(O)c1)c1ccc(O)c(C)c1O | enzyme activity | inhibitor |  | 0.1 µM | inhibition | -1.7%
FC(F)(F)Oc1cccc(-c2cnc3ccc(-c4ccncc4)nn23)c1 | enzyme activity | inhibitor | radiometric | 5 µM | activity vs control | 56%
Cn1cc(Cl)c2c(Oc3c(F)cc(Nc4cc(Cl)nc(N)n4)cc3F)ccnc21 | cell-free assay |  | competition with immobilised ligand | 0.1 µM | remaining binding | 100%
CC(C)(C)c1nc(-c2cccc(NS(=O)(=O)c3c(F)cccc3F)c2F)c(-c2ccnc(N)n2)s1 | enzyme activity | inhibitor | radiometric | 1 µM | remaining activity | 74%
COc1cc(Nc2cnc(C#N)c(O[C@H](C)CN(C)C)n2)ncc1-c1cnn(C)c1 | enzyme activity | inhibitor | radiometric | 1 µM | remaining activity | 86%
Nc1ncnc2occ(-c3ccc(NC(=O)Nc4cc(C(F)(F)F)ccc4F)cc3)c12 | cell-free assay | inhibitor |  | 20 µM | remaining signal | 1.6%
COc1ccc2c(c1)O[C@@H](c1ccc(OC)c(OC)c1)C[C@H]2NC(=O)C1(c2ccc3c(c2)OC(F)(F)O3)CC1 | cell-free assay |  | competition with immobilised ligand | 1 µM | remaining binding | 100%
COc1cc(/C=C/C(=O)CC(=O)/C=C/c2ccc(O)c(OC)c2)ccc1O | enzyme activity | inhibitor |  | 1 µM | activity vs control | 62%
O=C(Nc1ccc(Oc2ccc(F)cc2)cc1)N1CCc2ncccc2[C@H]1c1ccc(F)cc1 | cell-free assay |  | competition with immobilised ligand | 1 µM | remaining binding | 96%
O=C(Nc1cnn(-c2csc(C(=O)NC3COC3)c2)c1)Nc1ccccc1Cl | enzyme activity | inhibitor |  | 5 µM | remaining activity | 119%
